Results on 7 molecules are retold here after publication PMC7224986 (Journal of medicinal chemistry, 2016).

Each structure is given as a SMILES string.

One assay concerns T. gondii parasites. Description: Invasion inhibition assay of T. gondii into host fibroblast cells. Format: cell-based, Toxoplasma gondii. Summed up: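 Type I RH strain, clone 2F, expressing E. coli β-galactosidase. Compound came from a 10 mM DMSO stock diluted in medium with 1% DMSO, which was also the vehicle control. Parasites were preincubated with compound for 20 min at room temperature. Then 5 × 10^2 parasites/well were added to confluent human foreskin fibroblasts in DMEM/10% FBS, centrifuged ~300g for 5 min, and cultured at 37°C, 5% CO2. EC50 from a variable-slope sigmoidal fit; three experiments, each in triplicate.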

The target of the next assay is mammalian actin (Oryctolagus cuniculus, UniProt P68135). Description: Pyrene fluorescence actin polymerization assay. Format: biochemical. The following applies: for inhibition at 10 µM: read-out: Inhibition of mammalian actin polymerization at 10 μM; for inhibition at 100 µM: read-out: Inhibition of mammalian actin polymerization at 100 μM; for Inhibition of mammalian actin polymerization at 10 μM: 10 μM compound. The method, boiled down: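 Actin was 5% pyrene-labelled, held in Ca buffer G (2 mM Tris pH 8, 0.2 mM ATP). It was converted to the Mg2+ form (final 1 mM EGTA, 0.1 mM MgCl2) for 2 min at room temperature. Actin at 2.5 μM final was preincubated 1 min with compound in DMSO; latrunculin B was the positive control. Polymerisation was started with KCl 50 mM, imidazole 10 mM pH 7, MgCl2 1 mM, EGTA 1 mM. Pyrene fluorescence (ex 365/em 407 nm) was read every 15 s for 90 min, in triplicate.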

Turning to `CCCCC(=O)OC1CCOC(OC)([C@@H]2CSC(=O)N2Cc2ccc(OC)cc2)C1` (stereo partly drawn) [Compound 10, 2-Methoxy-2-((R)-3-(4-methoxybenzyl)-2-oxothiazolidin-4-yl)tetrahydro-2H-pyran-4-yl pentanoate], the “activity against T. gondii (in words)” value in the assay on T. gondii parasites was “inactive”. Same read-out and setting: the entry for `COc1ccc(CN2C(=O)SC[C@H]2C2(OC)CC(OC(=O)C3CCCC3)CCO2)cc1` (stereo partly drawn) [Compound 11, 2-Methoxy-2-((R)-3-(4-methoxybenzyl)-2-oxothiazolidin-4-yl)tetrahydro-2H-pyran-4-yl cyclopentanecarboxylate] is “inactive”.

As for `COc1ccc(CN2C(=O)SC[C@H]2C2(OC)CC(OC(=O)c3ccccc3I)CCO2)cc1` (stereo partly shown) [Compound 14, 2-Methoxy-2-(3-(4-methoxybenzyl)-2-oxothiazolidin-4-yl)tetrahydro-2H-pyran-4-yl 2-iodobenzoate], at mammalian actin, the inhibition at 10 µM is less than 10% and the inhibition at 100 µM is less than 10%. Consider `COc1ccc(CN2C(=O)SC[C@H]2C2(OC)CC(OC(=O)c3ccccc3-c3cccs3)CCO2)cc1` (stereo partly drawn) [Compound 15, 2-Methoxy-2-((R)-3-(4-methoxybenzyl)-2-oxothiazolidin-4-yl)tetrahydro-2H-pyran-4-yl 2-(thiophen-2-yl)benzoate], for which, on mammalian actin, the inhibition at 10 µM is less than 10% and the inhibition at 100 µM was less than 10%. As for `COc1ccc(CN2C(=O)SC[C@H]2C2(OC)CC(OC(=O)c3ccccc3C3=CCCCC3)CCO2)cc1` (stereo partly drawn) [Compound 16, 2-Methoxy-2-((R)-3-(4-methoxybenzyl)-2-oxothiazolidin-4-yl)tetrahydro-2H-pyran-4-yl 2',3',4',5'-tetrahydro-[1,1'-biphenyl]-2-carboxylate], on mammalian actin, the inhibition at 10 µM is less than 10% and the inhibition at 100 µM is less than 10%. Regarding `COc1ccc(CN2C(=O)SC[C@H]2C2(OC)CC(OC(=O)c3ccccc3-c3cccc4ccccc34)CCO2)cc1` (stereo partly drawn) [Compound 17, 2-Methoxy-2-((R)-3-(4-methoxybenzyl)-2-oxothiazolidin-4-yl)tetrahydro-2H-pyran-4-yl 2-(naphthalen-1-yl)benzoate], on mammalian actin, the inhibition at 10 µM was less than 10% and the inhibition at 100 µM is less than 10%. Regarding `C/C1=C/C(=O)O[C@@H]2C[C@@H](CC[C@H](C)/C=C\CC1)O[C@@](O)([C@@H]1CSC(=O)N1)C2` [Latrunculin B, latrunculin B, reference compound], the “Inhibition of mammalian actin polymerization at 10 μM” value turned out to be 100% at mammalian actin (2.5 μM actin, pyrene fluorescence) and 100% on mammalian actin (2.5 μM actin, pyrene fluorescence, listed as latrunculin B). Further, at mammalian actin (100 μM compound, 2.5 μM actin, pyrene fluorescence), the “Inhibition of mammalian actin polymerization at 100 μM” value is listed as 100%.
